Test results taken from ChEMBL document CHEMBL4689842, “EUbOPEN Chemogenomics Library wave 1” (2021).

System: U2OS
Assay: Multiplex assay against U2OS
Assay type: toxicity, cell-based
Details: human
In short: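 Live cells were stained at seeding with Hoechst33342, BioTracker Green Microtubule Cytoskeleton Dye, MitoTracker Red and Annexin V Alexa Fluor 680. Following compound addition, they were imaged on a CQ1 microscope at 37°C and 5% CO2 and gated by CellPathfinder machine learning into Hoechst high-intensity objects or normal cells, with normal cells split into healthy, pyknosed or fragmented nuclei and pyknosed cells into mitotic or apoptotic. Tubulin, mitochondrial-mass and membrane-permeability phenotypes are per cents of healthy-nucleus cells.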

[1] = 12 h, 1 µM, compound concentration 1 uM, replicate 1
[2] = 12 h, 1 µM, compound concentration 1 uM, replicate 2
[3] = 12 h, 10 µM, compound concentration 10 uM, replicate 1
[4] = 12 h, 10 µM, compound concentration 10 uM, replicate 2
[5] = 24 h, 1 µM, compound concentration 1 uM, replicate 1
[6] = 24 h, 1 µM, compound concentration 1 uM, replicate 2
[7] = 24 h, 10 µM, compound concentration 10 uM, replicate 1
[8] = 24 h, 10 µM, compound concentration 10 uM, replicate 2
[9] = 48 h, 1 µM, compound concentration 1 uM, replicate 1
[10] = 48 h, 1 µM, compound concentration 1 uM, replicate 2
[11] = 48 h, 10 µM, compound concentration 10 uM, replicate 1
[12] = 48 h, 10 µM, compound concentration 10 uM, replicate 2

O=C(Nc1ccc(-c2ccnc(Nc3ccc(N4CCOCC4)cc3)n2)cc1)[C@@H]1CCCN1
Population Apoptotic (%) [1]: 45% | Population Fragmented Nuclei (%) [1]: 11% | Population Healthy Nuclei (%) [1]: 76% | Population Hoechst High Intensity Objects (%) [1]: 3% | Population Membrane Permeable-Phenotype (%) [1]: 6% | Population Mitochondria Different-Phenotype (%) [1]: 10% | Population Mitotic Cells (%) [1]: 55% | Population Normal (%) [1]: 96% | Population Pyknosed Nuclei (%) [1]: 11% | Population Tubulin-Different-Phenotype (%) [1]: 16% | Total Cell Count [1]: 100 | Population Apoptotic (%) [2]: 33% | Population Fragmented Nuclei (%) [2]: 13% | Population Hoechst High Intensity Objects (%) [2]: 7% | Population Membrane Permeable-Phenotype (%) [2]: 4% | Population Mitotic Cells (%) [2]: 66% | Population Normal (%) [2]: 92% | Population Pyknosed Nuclei (%) [2]: 10% | Population Tubulin-Different-Phenotype (%) [2]: 10% | Total Cell Count [2]: 65 | Population Apoptotic (%) [3]: 62% | Population Fragmented Nuclei (%) [3]: 13% | Population Healthy Nuclei (%) [3]: 66% | Population Hoechst High Intensity Objects (%) [3]: 7% | Population Membrane Permeable-Phenotype (%) [3]: 12% | Population Mitochondria Different-Phenotype (%) [3]: 74% | Population Mitotic Cells (%) [3]: 37% | Population Normal (%) [3]: 92% | Population Pyknosed Nuclei (%) [3]: 20% | Population Tubulin-Different-Phenotype (%) [3]: 97% | Total Cell Count [3]: 176 | Population Apoptotic (%) [4]: 77% | Population Fragmented Nuclei (%) [4]: 7% | Population Healthy Nuclei (%) [4]: 77% | Population Hoechst High Intensity Objects (%) [4]: 5% | Population Membrane Permeable-Phenotype (%) [4]: 8% | Population Mitochondria Different-Phenotype (%) [4]: 28% | Population Mitotic Cells (%) [4]: 22% | Population Normal (%) [4]: 94% | Population Pyknosed Nuclei (%) [4]: 14% | Population Tubulin-Different-Phenotype (%) [4]: 44% | Total Cell Count [4]: 65 | Population Apoptotic (%) [5]: 41% | Population Fragmented Nuclei (%) [5]: 8% | Population Healthy Nuclei (%) [5]: 76% | Population Hoechst High Intensity Objects (%) [5]: 3% | Population Membrane Permeable-Phenotype (%) [5]: 7% | Population Mitochondria Different-Phenotype (%) [5]: 9% | Population Mitotic Cells (%) [5]: 58% | Population Normal (%) [5]: 96% | Population Pyknosed Nuclei (%) [5]: 15% | Population Tubulin-Different-Phenotype (%) [5]: 10% | Total Cell Count [5]: 90 | Population Apoptotic (%) [6]: 60% | Population Fragmented Nuclei (%) [6]: 7% | Population Healthy Nuclei (%) [6]: 85% | Population Hoechst High Intensity Objects (%) [6]: 6% | Population Membrane Permeable-Phenotype (%) [6]: 3% | Population Mitochondria Different-Phenotype (%) [6]: 19% | Population Mitotic Cells (%) [6]: 40% | Population Normal (%) [6]: 93% | Population Pyknosed Nuclei (%) [6]: 7% | Total Cell Count [6]: 63 | Population Apoptotic (%) [7]: 60% | Population Fragmented Nuclei (%) [7]: 12% | Population Healthy Nuclei (%) [7]: 65% | Population Hoechst High Intensity Objects (%) [7]: 7% | Population Membrane Permeable-Phenotype (%) [7]: 17% | Population Mitochondria Different-Phenotype (%) [7]: 80% | Population Mitotic Cells (%) [7]: 39% | Population Normal (%) [7]: 92% | Population Pyknosed Nuclei (%) [7]: 21% | Population Tubulin-Different-Phenotype (%) [7]: 97% | Total Cell Count [7]: 198 | Population Apoptotic (%) [8]: 58% | Population Fragmented Nuclei (%) [8]: 18% | Population Healthy Nuclei (%) [8]: 64% | Population Hoechst High Intensity Objects (%) [8]: 1% | Population Membrane Permeable-Phenotype (%) [8]: 13% | Population Mitochondria Different-Phenotype (%) [8]: 17% | Population Mitotic Cells (%) [8]: 41% | Population Normal (%) [8]: 98% | Population Pyknosed Nuclei (%) [8]: 17% | Population Tubulin-Different-Phenotype (%) [8]: 22% | Total Cell Count [8]: 72 | Population Apoptotic (%) [9]: 36% | Population Fragmented Nuclei (%) [9]: 5% | Population Hoechst High Intensity Objects (%) [9]: 1% | Population Membrane Permeable-Phenotype (%) [9]: 4% | Population Mitochondria Different-Phenotype (%) [9]: 8% | Population Mitotic Cells (%) [9]: 63% | Population Normal (%) [9]: 98% | Population Pyknosed Nuclei (%) [9]: 13% | Population Tubulin-Different-Phenotype (%) [9]: 13% | Total Cell Count [9]: 94 | Population Apoptotic (%) [10]: 0% | Population Fragmented Nuclei (%) [10]: 10% | Population Healthy Nuclei (%) [10]: 80% | Population Hoechst High Intensity Objects (%) [10]: 5% | Population Membrane Permeable-Phenotype (%) [10]: 5% | Population Mitochondria Different-Phenotype (%) [10]: 12% | Population Mitotic Cells (%) [10]: 100% | Population Normal (%) [10]: 94% | Population Pyknosed Nuclei (%) [10]: 9% | Population Tubulin-Different-Phenotype (%) [10]: 16% | Total Cell Count [10]: 61 | Population Apoptotic (%) [11]: 67% | Population Fragmented Nuclei (%) [11]: 24% | Population Healthy Nuclei (%) [11]: 48% | Population Hoechst High Intensity Objects (%) [11]: 6% | Population Membrane Permeable-Phenotype (%) [11]: 18% | Population Mitochondria Different-Phenotype (%) [11]: 53% | Population Mitotic Cells (%) [11]: 32% | Population Normal (%) [11]: 93% | Population Pyknosed Nuclei (%) [11]: 26% | Population Tubulin-Different-Phenotype (%) [11]: 86% | Total Cell Count [11]: 289 | Population Apoptotic (%) [12]: 60% | Population Fragmented Nuclei (%) [12]: 9% | Population Healthy Nuclei (%) [12]: 70% | Population Hoechst High Intensity Objects (%) [12]: 8% | Population Membrane Permeable-Phenotype (%) [12]: 28% | Population Mitochondria Different-Phenotype (%) [12]: 32% | Population Mitotic Cells (%) [12]: 40% | Population Normal (%) [12]: 91% | Population Pyknosed Nuclei (%) [12]: 20% | Population Tubulin-Different-Phenotype (%) [12]: 23% | Total Cell Count [12]: 125
